# Bioassay records deposited in PubChem by several laboratories.
# C8 TRAIL sens: sensitizes caspase-8 expressing cells to TRAIL; inhibition (viability loss, TRAIL sensitization), % at 10 µM; 1% of 360,000 active; AID 624354; NB7+C8 cells + TRAIL, ATPlite viability luminescence;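 active = compounds causing at least 50% loss of cell viability in the single-dose screen, relative to plate controls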
# HSP90 inh: inhibitors of HSP90 luciferase refolding in rabbit reticulocyte lysate. inhibition, % at 5.6 µM. luciferase refolding luminescence, 3 h. 0.91% of 290,000 active;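 active = inhibition above the screen-wide mean plus 3 SD, computed separately per campaign, cut at about 16% in these data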;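 note: 0% = DMSO wells and 100% = 60 µM geldanamycin wells; inhibitors lower the luminescence because luciferase stays unfolded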
# STAT3 inh: STAT3 signaling inhibition; U3A cells, IL-6 STAT3-luciferase reporter, luminescence; host cell line lacks STAT1; inhibition, % at 5.5 µM; 0.89% of 190,000 active;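 active = inhibition above the mean inhibition across all screened compounds plus 3 SD, cut at about 44% in these data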;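 note: 0% = DMSO only wells and 100% = 100 µM nifuroxazide control wells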
# STAT3 act-1: activators of IL-6 induced STAT3 signaling; U3A cells, IL-6 STAT3-luciferase reporter, luminescence; 100% = signal with IL-6 EC80 alone; activation (% of control), % at 5.6 µM; 0.91% of 190,000 active;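 active = activation above the screen-wide mean of compound activation plus 3 SD, cut at about 130% in these data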;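 note: 0% = background luminescence of wells with medium and substrate only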
#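 Test system: Human STAT1-deficient U3A cells with stable STAT3-luciferase reporter | Also added: Interleukin-6, 33 ng/mL | Timing: Compound pre-incubation 1 h before IL-6, then 6 h stimulation at 37 °C | Technique: Luciferase reporter luminescence | Read-out: Percent of IL-6-only median luminescence | Benchmarks: IL-6-only wells as 100% reference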
# PPC-1+TRAIL kill: kills PPC-1 cancer cells in the presence of TRAIL. cell killing (% activity), % at 4 µM or 5 µM. AID 1443. PPC-1 cells + TRAIL, ATPLite viability luminescence. 0.41% of 220,000 active;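 active = cell killing above 50% in the first pass at 4 µM, then a duplicate retest at 5 µM averaging 50% or more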;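 note: plate controls were cells with TRAIL plus DMSO for no effect and medium-only wells lacking cells for full effect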
# STAT1 inh: reduces IFN-gamma driven STAT1 reporter signal. NIH 3T3 STAT1-luciferase reporter, luminescence. inhibition, % at 5.5 µM. 0.35% of 200,000 active. AID 920;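 active = inhibition above a set limit, the mean inhibition across all tested compounds plus 3 SD, cut at about 34% in these data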;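 note: 0% = IFN-gamma with DMSO and 100% = IFN-gamma with 300 µM nifuroxazide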
# STAT3 act-2: STAT3 activation, confirmation assay. 64% of 1,200 active. potentiation (% of control), % at 5.7 µM. shares compounds with STAT3 act-1. U3A STAT3-luciferase reporter, IL-6 potentiation, luminescence; U3A cells lack STAT1; 100 means same as IL-6 alone;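 active = percent activation of the STAT3 luciferase reporter above a set limit taken from the earlier primary screen, cut at about 130% in these data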;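 note: 0% = background signal of medium plus substrate and 100% = median of IL-6 with DMSO wells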
# NFkB act 2: activates NF-kappaB, counter-screen to STAT3 activators; human cells, NF-kappaB reporter activation; shares compounds with STAT3 act-1; activation (% of control), % at 5.7 µM; 11% of 1,200 active; in the data active = activation above about 120%;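 note: reporter induced by TNF-alpha stimulation; 100% = median of stimulated DMSO wells and 0% = no signal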
# STAT1 act: counter-screen for STAT3 activators: STAT1 activation; AID 1318; shares compounds with STAT3 act-1; 13% of 1,200 active; NIH 3T3 STAT1-luciferase reporter, IFN-gamma, luminescence; activation (% of control), % at 5.7 µM;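 active = activation above the solvent-only control well mean plus 3 SD, set per screening run, cut at about 120% in these data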;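 note: 100% = IFN-gamma with DMSO median signal so 100% means no change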
# Active calls of the source: *; · = no result given. Compounds with a hit are over-represented: about 2.3% of the library has one in this group of screens.
SMILES,C8 TRAIL sens,HSP90 inh,STAT3 inh,STAT3 act-1,PPC-1+TRAIL kill,STAT1 inh,STAT3 act-2,NFkB act 2,STAT1 act
O=C(CSc1nc2ccccc2[nH]1)N=Nc1c(O)[nH]c2ccccc12,-8,2,-51,145*,20,-2,142*,108,105
CC1=NC(=O)C(N=Nc2ccccc2)N1c1ccccc1 (centres undefined),13,-1,-71,163*,18,-30,162*,125*,160*
Cc1[nH]c2ccccc2c1CCC(N)=O,-1,0,-2,105,9,-7,·,·,·
CC(C)c1ccc2c(c1)C1(NN=C(c3ccccc3)S1)C(=O)N2 (centres undefined),13,3,-10,110,6,-36,·,·,·
COc1cc2c(cc1NC(=O)C(C)OC(=O)c1ccc(S(=O)(=O)Nc3ccccc3Cl)cc1)oc1ccccc12 (centres undefined),2,-3,-41,141*,18,-4,128,106,104
CC(C)NC(=O)NC(=O)COC(=O)/C=C/c1ccccc1[N+](=O)[O-],4,3,-55,147*,7,29,159*,111,80
O=C(O)CCCC(=O)Nc1ccc(OCc2nc3ccccc3s2)cc1,2,-5,-36,136*,12,-17,126,104,119
Cc1ccc2cccc(NC(=S)NC(=O)c3ccccc3)c2n1,8,2,-68,169*,9,12,170*,111,95
Cc1ccc2cccnc2c1NC(=S)NC(=O)c1ccccc1,-7,15,-58,153*,10,13,152*,99,92
Cc1ccc(OCC(=O)Nc2cccc3nsnc23)c(C)c1,2,-3,-53,145*,28,5,131,105,94
CCOC(=O)c1sc(NC(=O)C(CC)OC(=O)C(CC(C)C)NC(=O)c2ccccc2)nc1C (centres undefined),6,0,8,103,7,11,·,·,·
O=C1CCCCCC1C1(O)C(=O)Nc2ccc(Br)cc21 (centres undefined),-7,2,2,106,28,1,·,·,·
COc1ccccc1-c1nc(SCC(=O)O)n[nH]1,-5,-3,-40,137*,33,-7,125,107,102
CC(OC(=O)c1ccc(Br)o1)C(=O)Nc1ccc2c(c1)OCCO2 (centres undefined),-11,·,·,·,·,·,·,·,·
O=C(/C=C/c1ccc(Cl)cc1)OCC(=O)c1ccc[nH]1,-8,·,·,·,·,·,·,·,·
CC1(C)CC(=O)C(N=Nc2cc(Cl)c(Cl)c(Cl)c2)=C(O)C1,23,-2,6,102,6,2,·,·,·
Cc1ccc(C)c(C(=O)O/N=C(\N)c2ccc(Br)cc2)c1,78*,1,-61,155*,-17,8,150*,108,102
COC(=O)c1c(NC(=O)c2ccc(Br)s2)sc2c1CCC2,-3,1,-43,137*,17,-4,123,105,98
C[C@H](NC(=O)c1nc[nH]c1C(=O)N[C@@H](CCCCNC(=O)OC(C)(C)C)C(=O)OC(C)(C)C)C(=O)OCc1ccccc1,23,4,·,·,·,·,·,·,·
CCOC(=O)N1CCc2c(sc3[nH]c(=S)[nH]c(=S)c23)C1,·,6,·,·,3,·,·,·,·
COc1ccc(-c2nnc(Nc3nc4c(OC)cccc4s3)o2)cc1,17,2,-69,159*,16,-7,137*,101,105
CC(=O)Nc1ccc(NC(=O)CCCSc2nc3ccccc3s2)cc1,-6,-3,-46,140*,21,-1,129,104,98
C/C(=N\Nc1cc(C)nc(-c2ccccc2O)n1)c1ccccc1O,29,-1,·,·,24,·,·,·,·
COc1ccc(S(=O)(=O)N2CCC(CN3C(=O)c4cccc5cccc(c45)C3=O)CC2)cc1,-3,3,-66,152*,-8,-4,135*,107,123*
COC(=O)c1sccc1NC(=O)c1ccc(Br)s1,12,0,-50,150*,13,10,146*,104,104
SMILES,C8 TRAIL sens,HSP90 inh,STAT3 inh,STAT3 act-1,PPC-1+TRAIL kill,STAT1 inh,STAT3 act-2,NFkB act 2,STAT1 act
c1ccc(C[C@H]2CNCCN2CCCCC2CCCCC2)cc1,7,·,·,·,·,·,·,·,·
O=C(Oc1ccccc1O)c1cccc2ccccc12,9,-6,-42,141*,-16,-11,132,102,103
CCn1c(C(=O)Nc2ccsc2C(=O)OC)cc2sc(Cl)cc21,9,-2,-75,165*,-4,3,138*,106,93
Cc1cc(C)c2c(N)c(-c3nc4ccccc4[nH]3)sc2n1,-2,-4,-76,171*,-1,-16,182*,117,111
CCN1CCN(C(=O)c2cc3c(-c4ccc(Cl)cc4)nn(C)c3s2)CC1,6,4,-51,152*,-15,12,134*,97,91
Cc1ccc2nc(-c3ccc(NC(=O)CNC4CC4)cc3)sc2c1,49,-5,30,78,5,-16,·,·,·
Cc1ccc(Oc2ccc(NC(=O)c3ccco3)cc2)cc1,-7,6,5,102,21,-18,·,·,·
Cc1cccc(C)c1Nc1nnc(SC/C(O)=C(\C#N)c2nc3ccccc3[nH]2)s1,2,2,-55,143*,24,10,152*,103,89
O=c1oc(/C=C/c2ccc([N+](=O)[O-])s2)nc2ccccc12,-1,-2,·,·,·,·,·,·,·
CC(C)(C)c1ccc(OCc2ccc(C(=O)N/N=C/c3ccc([N+](=O)[O-])cc3)o2)cc1,10,11,-8,111,14,-34,·,·,·
Cc1ccc(Sc2c(C=O)c3ccccc3n2C)cc1,-2,-3,-63,157*,5,11,128,81,87
CCOc1ccc(S(=O)(=O)N2CCN(C(=O)C3CC3C)CC2)cc1 (centres undefined),3,·,·,·,·,·,·,·,·
CC(Sc1nc(C(C)(C)C)cc(-c2ccccc2)c1C#N)C(=O)Nc1ccccc1 (centres undefined),3,4,-4,101,10,9,·,·,·
COc1ccc(-c2nc3ccccn3c2CN2CCN(c3ccccc3F)CC2)cc1,18,2,11,98,4,2,·,·,·
COC(=O)c1sccc1NC(=O)c1ccc(Cl)s1,1,5,-48,143*,5,1,176*,121*,108
COc1cccc(-c2nnc(NC(=O)c3ccco3)s2)c1,19,5,·,·,·,·,·,·,·
Cc1nc2c(n1C1CCCCC1)C(=O)c1ccccc1C2=O,5,-3,-70,170*,9,-2,137*,98,99
O=C(Nc1nc2ccccc2[nH]1)C1CCCO1 (centres undefined),-12,1,12,95,7,-5,·,·,·
